Rows were chosen to be rich in hits. Some 1.8% of all compounds tested hit in one or more screens of this group.
M4 PAM – positive allosteric modulators of human muscarinic M4 receptor; CHO-K1 hM4/Gqi5, Fluo-8 calcium fluorescence, ACh EC20; 0% = ACh EC20, 100% = maximal ACh; activation, % at 3 µM; actives 0.4% (n = 360,000); AID 624126;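 active = activation above its plate's cutoff, the mean activation of sample wells plus 3 SD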
Target sequence (P08173 whole entry, looked up): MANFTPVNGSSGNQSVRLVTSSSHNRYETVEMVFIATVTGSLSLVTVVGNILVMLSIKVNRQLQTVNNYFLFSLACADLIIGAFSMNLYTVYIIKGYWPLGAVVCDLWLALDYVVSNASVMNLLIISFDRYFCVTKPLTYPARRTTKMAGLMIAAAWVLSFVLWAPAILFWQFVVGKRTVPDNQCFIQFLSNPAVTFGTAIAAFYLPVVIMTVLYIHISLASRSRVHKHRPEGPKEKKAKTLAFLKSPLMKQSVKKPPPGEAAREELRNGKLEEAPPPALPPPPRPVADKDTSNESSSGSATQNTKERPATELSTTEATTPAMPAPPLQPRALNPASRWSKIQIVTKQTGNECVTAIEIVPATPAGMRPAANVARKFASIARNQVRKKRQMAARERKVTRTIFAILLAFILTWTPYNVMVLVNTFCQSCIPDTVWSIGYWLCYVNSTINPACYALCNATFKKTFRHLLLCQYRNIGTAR
M5 ag – CHRM5 agonism in calcium assay; activation, % at 3 µM; AID 624037; CHO-K1 hM5 cells, Fluo-8 calcium fluorescence; 0% DMSO wells, 100% maximal acetylcholine response; P08912; actives 0.19% (n = 360,000);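 active = activation above the run's mean over test compounds plus 3 SD, cut at about 23% in these data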;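 also: signal is peak over basal fluorescence ratio across the kinetic read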
CHRM4 antagonist – antagonists of human muscarinic M4 receptor (CHRM4); CHO-hM4 cells, ACh EC80, Fluo-8 calcium fluorescence; inhibition, % at 3 µM; actives 0.73% (n = 360,000); AID 624125;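 active = inhibition above its plate's cutoff, the mean inhibition of sample wells plus 3 SD, cut at about 27% in these data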
CHRM4 agonist – CHRM4 agonism in calcium assay. P08173. CHO-K1 hM4/Gqi5, Fluo-8 calcium fluorescence; vehicle 0%, full acetylcholine response 100%. activation, % at 3 µM. actives 0.14% (n = 360,000). AID 624127;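 active = activation above the run mean over all test wells plus 3 SD, cut at about 32% in these data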;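 also: peak over basal fluorescence ratio per well then scaled between controls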
CHRM5 antagonist – antagonists of human muscarinic M5 receptor (CHRM5). P08912. CHO-hM5 cells, Fluo-8 calcium fluorescence, ACh EC80. inhibition, % at 3 µM. actives 0.59% (n = 360,000). AID 624040;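 active = inhibition above a per-plate cutoff, the mean of that plate's test compounds plus 3 SD, cut at about 27% in these data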
M5 PAM – potentiates acetylcholine response at human M5 receptor; actives 0.3% (n = 360,000); activation, % at 3 µM; CHO-K1 hM5, Fluo-8 calcium, ACh EC20 PAM; 0% = ACh EC20, 100% = ACh EC100;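 active = activation above the run cutoff, the mean activation of all test compounds plus 3 SD, cut at about 18% in these data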
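System: CHO-K1 hM5 cells. Reagent: acetylcholine, EC20 level. Compound dosing: single dose, 3 µM nominal final test concentration. Timing: Post-acetylcholine fluorescence recording 140 s. Detection: Fluo-8 calcium fluorescence. Read-out: % activation, ACh-normalized. Benchmarks: ACh EC20 and EC100 wells. Repeats: singlicate, one well per test compound.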
Large screens that a line does not name were inactive.

O=C(CN1C(=O)CCC1=O)Nc1cccc(NC(=O)CN2C(=O)CCC2=O)c1	M5 PAM 19
COc1cc2cc(C(c3nnnn3C3CCCC3)N3CCCCC3)c(=O)[nH]c2cc1OC (stereo unspecified)	CHRM5 antagonist 34
Cc1cc2n(n1)C(c1ccco1)Nc1ccccc1-2 (stereo unspecified)	none
C=CCN1C(=O)C2(OCCCO2)c2cc(CCCC)ccc21	none
CC1CN(C)C(C)c2c1oc1ccc(N)cc21 (stereo unspecified)	M5 PAM 19.5
CCN(Cc1ccncc1)C(=O)C(CO)c1ccccc1 (stereo unspecified)	CHRM4 antagonist 89, CHRM5 antagonist 87
Cc1cccc(C(=O)NC(=S)NNC(=O)COc2c(C)cccc2C)c1	M4 PAM 23
S=c1[nH]ncn1-c1ccccn1	M4 PAM 25
C[N+](C)(C)CCOC(=O)CCC(=O)OCC[N+](C)(C)C	none
CCC1=C(OC(=O)N(CC)CC)N2C(=O)OC(=NCCOC)[C@]2(Cc2ccccc2)[C@H]2C1=CC[C@H]1C(=O)NC(=O)[C@H]12	M5 PAM 26
CCC(=O)N1CCc2cc(S(=O)(=O)CCC(=O)N3CCN(c4ccc(Cl)cc4)CC3)ccc21	CHRM5 antagonist 27.9
Cc1ccc(-n2c(C)nn(CCOc3ccccc3)c2=O)cc1	none
Cc1cc(Cl)cc(Cl)c1OCCN1CCCC1	M5 PAM 24
O=C(N/N=C/c1ccccc1)C(=O)N/N=C/c1ccccc1	none
N#Cc1cccc(NC(=O)CSc2ccc3c4c(cccc24)C(=O)c2ccccc2-3)c1	CHRM5 antagonist 32.8
Cc1cc(NC(=O)Nc2ccccc2F)ccc1Br	CHRM5 antagonist 37
Cc1ccc(S(=O)(=O)N2CCC(C)CC2)cc1[N+](=O)[O-]	none
Oc1ccc(Cl)cc1CNCc1ccc(Cl)cc1	none
COc1cc(/C=C2\SC(=S)N(Nc3ccccc3)C2=O)ccc1O	M5 ag 29.3, CHRM4 antagonist 27.4, CHRM4 agonist 45.2, CHRM5 antagonist 28.6
Cc1cc(=O)n(C(C)c2ccccc2)n1C(C)c1ccccc1 (stereo unspecified)	none
CC(C)(C)c1ccc(C(=O)NC(=S)NNC(=O)c2cccs2)cc1	M5 ag 46, CHRM4 agonist 109
O=C(NCCn1cc(SCc2ccc(F)cc2)c2ccccc21)c1ccccc1F	CHRM4 antagonist 28
CCCNC(=O)c1ccc(N2CCC3(CC2)CC(c2cccc(Br)c2)=NO3)c([N+](=O)[O-])c1	CHRM4 antagonist 33
CC12C=CC(=O)C=C1CCC1C2C(O)CC2(C)C1CCC2(O)C(=O)CO (stereo unspecified)	CHRM4 antagonist 88
CC(C)Cn1c(N)c(C(=O)CCl)c(=O)n(C)c1=O	none
Cc1ccc2c(c1)C(=O)C(=O)N2Cc1ccc(Br)cc1	M5 ag 31
COc1ccc2c(c1)OC[C@H]1[C@H]2N2C(=O)c3cc(OC)ccc3NC(=O)[C@@]2(C)[C@H]1c1ccccc1	CHRM4 antagonist 26
CC(C)N(C)C(=O)c1ccc(OC2CCN(CCc3ccccc3)CC2)cc1	none
CSc1ccc(Cn2nnc(C(=O)NCc3ccccc3)c2N)cc1	M5 ag 42, CHRM4 agonist 61
Cc1cc(C)c2nc(SCC(=O)NCCC3=CCCCC3)cc(C)c2c1	none
COC(=O)c1c(NC(=O)c2ccccc2)sc2c1CC(C)(C)NC2(C)C	none
CC(C)C(C)N(Cc1cccc(C(=O)O)c1)C(=O)c1ccc2ccccc2n1 (stereo unspecified)	M5 PAM 22
CCn1c(COc2ccccc2)nnc1SCC(=O)C(C)(C)C	M4 PAM 26
O=C(CSc1ccccc1F)NNC(=O)c1cncc(Br)c1	none
Cc1cc2c3c([nH]c2cc1S(=O)(=O)NCc1ccc(CN2CCCCCC2)o1)CCCC3=O	CHRM4 antagonist 68
c1ccc(-c2csc3ncnc(NCC4COc5ccccc5O4)c23)cc1 (stereo unspecified)	CHRM4 antagonist 38, CHRM5 antagonist 38
COc1cc(NC(=O)c2cc(Cl)ccc2Cl)ccc1-c1cc2ccccc2oc1=O	none
CCc1c(C)c2ccc(OCC(=O)N(C)C)c(C)c2oc1=O	none
COc1ccccc1Cc1nc(-c2ccncc2)no1	none
Cc1ccc(S(=O)(=O)N2CC3=C(C2)C2CC2(C)C3)cc1 (stereo unspecified)	none
O=C(NCc1ccccc1)c1ccc(CN2CCC(Cc3ccccc3)CC2)cc1	none
Cc1sc2ncnc(N3CCC(C(=O)Nc4cc(C(F)(F)F)ccc4OCC(F)(F)F)CC3)c2c1C	none
Cc1cc(NS(C)(=O)=O)c(=O)n(Cc2cccc(C(F)(F)F)c2)c1	none
COc1cccc(CN2CCNC(=O)C2CC(=O)NCCCN2CCCC2=O)c1 (stereo unspecified)	M4 PAM 15
Cc1ccc(OCC(=O)N(Cc2ccco2)C2CCS(=O)(=O)C2)cc1C (stereo unspecified)	none
Cc1noc(NS(=O)(=O)c2ccc(NC(=O)c3cc4ccccc4o3)cc2)c1C	none
CC(=O)OCC(=O)[C@@]1(O)CC[C@H]2[C@@H]3CCC4=CC(=O)C=C[C@]4(C)[C@@]3(Cl)[C@@H](Cl)C[C@@]21C	M5 ag 43
Cc1ccc(-n2c(SCC(=O)Nc3ccc(Cl)cc3)nc(O)cc2=O)cc1	CHRM5 antagonist 32
Cc1ccc(C(=O)c2cc([N+](=O)[O-])ccc2N2CCN(C)CC2)cc1	none
Cc1[nH]c2ccccc2c1/C=N/NC(=O)c1cccc([N+](=O)[O-])c1	none
CC(Oc1cccc2ccccc12)C(=O)N/N=C/c1cccnc1 (stereo unspecified)	M4 PAM 22
COc1cccc(CNC(=O)CN(C)S(=O)(=O)c2cnc[nH]2)c1	M5 PAM 20
CCC(C)(C)NC(=O)C1CCN(S(=O)(=O)c2cccs2)CC1	CHRM5 antagonist 33.0
COc1ccc2c(c1)OC[C@H]1[C@H]2N2C(=O)c3cc(F)ccc3NC(=O)[C@@]2(C)[C@H]1c1ccccc1	CHRM4 antagonist 57
CCc1cccc(CC)c1N1C(=O)COCC1=O	none
N#Cc1c2c(c(-n3cnc4ccccc43)n3c1nc1ccccc13)CCC2	CHRM5 antagonist 31, M5 PAM 47

From PubChem
